# Active and inactive are the calls of the source. The rule behind the calls is not given here.
# Tests used:
# [1] = test system: Mycobacterium tuberculosis; assay: Antitubercular activity against Mycobacterium tuberculosis CNCTC My 331/88 (H37Rv) assessed as inhibition of bacterial growth measured after 21 days of incubation by Sulas semisynthetic medium based assay; format: functional; conditions: 504 h, time 21 day
# Outline: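 Micromethod MIC in Sula's semisynthetic medium. MIC is the lowest concentration inhibiting >99% of the mycobacterial population. Isoniazid was the standard drug.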
# [2] = test system: Mycobacterium avium; assay: Antitubercular activity against Mycobacterium avium CNCTC My 330/88 assessed as inhibition of bacterial growth measured after 14 days of incubation by Sulas semisynthetic medium based assay; format: functional; conditions: CNCTC My 330/88, 336 h, time 14 day
# Outline: (§1)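 M. avium was tested by the micromethod in Sula's semisynthetic medium. Compounds in DMSO at 1000 to 0.5 μmol/L. Incubation at 37 °C, read at 14 and 21 days. MIC is the lowest concentration giving >99% growth inhibition.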
# [3] = test system: Mycobacterium avium; assay: Antitubercular activity against Mycobacterium avium CNCTC My 330/88 assessed as inhibition of bacterial growth measured after 21 days of incubation by Sulas semisynthetic medium based assay; format: functional; conditions: CNCTC My 330/88, 504 h, time 21 day; outline: as §1
# [4] = test system: Mycobacterium tuberculosis; assay: Antimycobacterial activity against MDR clinical isolate Mycobacterium tuberculosis PRAHA 1 assessed as inhibition of mycobacterial growth measured after 14 to 21 days of incubation by Sulas semisynthetic medium based assay; format: functional; conditions: time 14-21 day
# Outline: (§2)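 Clinical MDR/XDR M. tuberculosis isolates were tested by the Sula's semisynthetic medium micromethod. Compounds in DMSO at 1000 to 0.5 μmol/L, in twofold-type steps. Incubation at 37 °C, read at 14 and 21 days. MIC99 is the lowest concentration inhibiting >99% of growth. Drug resistance or susceptibility of each isolate is to amikacin, clofazimine, gentamicin, ofloxacin, streptomycin and the others listed.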
# [5] = test system: Mycobacterium tuberculosis; assay: Antimycobacterial activity against MDR clinical isolate Mycobacterium tuberculosis 9449/2007 assessed as inhibition of mycobacterial growth measured after 14 to 21 days of incubation by Sulas semisynthetic medium based assay; format: functional; conditions: time 14-21 day; outline: as §2
# [6] = test system: Mycobacterium tuberculosis; assay: Antimycobacterial activity against XDR clinical isolate Mycobacterium tuberculosis 9449/2007 assessed as inhibition of mycobacterial growth measured after 14 to 21 days of incubation by Sulas semisynthetic medium based assay; format: functional; conditions: time 14-21 day; outline: as §2
# [7] = test system: Mycobacterium tuberculosis; assay: Antimycobacterial activity against MDR clinical isolate Mycobacterium tuberculosis 234/2005 assessed as inhibition of mycobacterial growth measured after 14 to 21 days of incubation by Sulas semisynthetic medium based assay; format: functional; conditions: time 14-21 day; outline: as §2
# [8] = test system: Mycobacterium tuberculosis; assay: Antimycobacterial activity against XDR clinical isolate Mycobacterium tuberculosis 234/2005 assessed as inhibition of mycobacterial growth measured after 14 to 21 days of incubation by Sulas semisynthetic medium based assay; format: functional; conditions: time 14-21 day; outline: as §2
# [9] = test system: Mycobacterium tuberculosis; assay: Antimycobacterial activity against MDR clinical isolate Mycobacterium tuberculosis 7357/1998 assessed as inhibition of mycobacterial growth measured after 14 to 21 days of incubation by Sulas semisynthetic medium based assay; format: functional; conditions: time 14-21 day; outline: as §2
# [10] = test system: Mycobacterium tuberculosis; assay: Antimycobacterial activity against XDR clinical isolate Mycobacterium tuberculosis 7357/1998 assessed as inhibition of mycobacterial growth measured after 14 to 21 days of incubation by Sulas semisynthetic medium based assay; format: functional; conditions: time 14-21 day; outline: as §2
# [11] = test system: Mycobacterium tuberculosis; assay: Antimycobacterial activity against MDR clinical isolate Mycobacterium tuberculosis 8666/2010 assessed as inhibition of mycobacterial growth measured after 14 to 21 days of incubation by Sulas semisynthetic medium based assay; format: functional; conditions: time 14-21 day; outline: as §2
# [12] = test system: Mycobacterium tuberculosis; assay: Antimycobacterial activity against XDR clinical isolate Mycobacterium tuberculosis 8666/2010 assessed as inhibition of mycobacterial growth measured after 14 to 21 days of incubation by Sulas semisynthetic medium based assay; format: functional; conditions: time 14-21 day; outline: as §2
# [13] = test system: HepG2; assay: Cytotoxicity against human HepG2 cells assessed as cell viability at 50 uM incubated for 72 hrs by MTT spectrophotometric analysis relative to control; format: functional; conditions: read-out: Activity
# Outline: (§3)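 HepG2 or rat H9c2 cells in DMEM with FBS, seeded at 10,000 cells/well. Treated 24 h later for 72 h, with 0.1% DMSO vehicle and 1% Triton X-100 as controls. MTT added (3 mg/mL solution) for 2 h at 37 °C, then cells lysed in isopropanol/0.1 M HCl/5% Triton X-100. Read at 570 nm minus 690 nm. Viability expressed as % of vehicle; IC50 derived where reached. At least four independent experiments.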
# [14] = test system: HepG2; assay: Cytotoxicity against human HepG2 cells assessed as cell viability incubated for 72 hrs by MTT spectrophotometric analysis; format: functional, cell-based; conditions: HepG2, 72 h; outline: as §3
# [15] = Aqueous solubility of compound incubated for 20 mins by UV-Visible spectrophotometric analysis; format: physicochemical; conditions: buffer
# Outline: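 Solubility in ultrapure water containing 5% DMSO. Absorbance taken at each compound's λmax and compared with a six-point calibration made by serial dilution of a 50 μM standard, fitted by linear regression. Over-saturated solutions were sonicated at 37 °C for 10 min and centrifuged at 8000 RPM for 10 min. Supernatant absorbance was read, after dilution with 5% DMSO/water if above the calibration range.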
# [16] = Half life in human liver microsomes at 3 uM incubated for 5 to 45 min in presence of NADPH by LC-MS analysis; format: ADME, Microsome; conditions: time 5-45 min
# [17] = test system: Staphylococcus aureus; assay: Antibacterial activity against methicilin-resistant Staphylococcus aureus C1923 assessed as inhibition of bacterial growth incubated for 24 to 48 hrs by microdilution broth method; format: functional, organism-based; conditions: time 24-48 hrs
# Outline: (§4)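 Clinical isolates, stored at −70 °C, were passaged twice on Mueller-Hinton agar. Broth microdilution in Mueller-Hinton broth, pH 7.4, with twofold serial dilutions. DMSO was at most 1% final. Inoculum 1.5 × 10⁸ CFU/mL suspension. MIC is 95% growth inhibition, read after 24 and 48 h at 36 °C.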
# [18] = test system: Klebsiella pneumoniae; assay: Antibacterial activity against ESBL negative Klebsiella pneumoniae C1950 assessed as inhibition of bacterial growth incubated for 24 to 48 hrs by microdilution broth method; format: functional, organism-based; conditions: time 24-48 hrs
# Outline: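 Clinical isolates kept at –70 °C and subcultured twice on Mueller-Hinton agar, using the second subculture. Broth microdilution in Mueller-Hinton broth at pH 7.4 with two-fold serial compound dilutions and DMSO ≤1% final. Inoculum was 10 μL of a 1.5 × 10⁸ CFU/mL suspension. Incubated at 36 °C ± 1 °C and read at 24 h and 48 h. MIC taken as 95% growth inhibition.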
# [19] = test system: Pseudomonas aeruginosa; assay: Antibacterial activity against multidrug-resistant Pseudomonas aeruginosa A1245 assessed as inhibition of bacterial growth incubated for 24 to 48 hrs by microdilution broth method; format: functional, organism-based; conditions: time 24-48 hrs; outline: as §4
# [20] = test system: Staphylococcus aureus; assay: Antibacterial activity against Staphylococcus aureus C1947 assessed as inhibition of bacterial growth at 125 uM incubated for 24 to 48 hrs by microdilution broth method; format: functional, organism-based; conditions: time 24-48 hrs
# [21] = test system: Staphylococcus aureus; assay: Antibacterial activity against methicilin-resistant Staphylococcus aureus C1923 assessed as inhibition of bacterial growth at 125 uM incubated for 24 to 48 hrs by microdilution broth method; format: functional, organism-based; conditions: time 24-48 hrs
# [22] = test system: Enterococcus faecium; assay: Antibacterial activity against vancomycin-resistant Enterococcus faecium assessed as inhibition of bacterial growth at 125 uM incubated for 24 to 48 hrs by microdilution broth method; format: functional, organism-based; conditions: time 24-48 hrs
# [23] = test system: Klebsiella pneumoniae; assay: Antibacterial activity against ESBL negative Klebsiella pneumoniae C1950 assessed as inhibition of bacterial growth at 125 uM incubated for 24 to 48 hrs by microdilution broth method; format: functional, organism-based; conditions: time 24-48 hrs
# [24] = test system: Pseudomonas aeruginosa; assay: Antibacterial activity against multidrug-resistant Pseudomonas aeruginosa A1245 assessed as inhibition of bacterial growth at 125 uM incubated for 24 to 48 hrs by microdilution broth method; format: functional, organism-based; conditions: time 24-48 hrs
smiles,measurement,setting,value
O=c1[nH]c(N2CCOCC2)nc2ncn(Cc3ccc4ccccc4c3)c12,MIC99,[1],4 µM
same,MIC99,[2],> 500 µM
same,MIC99,[3],> 500 µM
same,MIC99,[4],32 µM
same,MIC99,[5],32 µM
same,MIC99,[6],64 µM
same,MIC99,[7],16 µM
same,MIC99,[8],32 µM
same,MIC99,[9],32 µM
same,MIC99,[10],64 µM
same,MIC99,[11],32 µM
same,MIC99,[12],64 µM
same,viability at 50 µM,[13],60.5%
same,IC50,[14],59 µM
same,solubility at 20 min,[15],46.9 µM
same,half-life at 3 µM,[16],110 min
same,Activity,[17],inactive
same,Activity,[18],inactive
same,Activity,[19],inactive
O=c1[nH]c(N2CCCCC2)nc2ncn(Cc3ccc4ccccc4c3)c12,MIC99,[1],4 µM
same,MIC99,[2],> 500 µM
same,MIC99,[3],> 500 µM
same,MIC99,[4],16 µM
same,MIC99,[5],8 µM
same,MIC99,[6],16 µM
same,MIC99,[7],16 µM
same,MIC99,[8],16 µM
same,MIC99,[9],16 µM
same,MIC99,[10],16 µM
same,MIC99,[11],8 µM
same,MIC99,[12],8 µM
same,viability at 50 µM,[13],42.2%
same,IC50,[14],54.8 µM
same,solubility at 20 min,[15],8.4 µM
same,half-life at 3 µM,[16],17.8 min
same,Activity,[17],inactive
same,Activity,[18],inactive
same,Activity,[19],inactive
c1ccc(CNc2nc(N3CCOCC3)nc3ncn(Cc4ccc5ccccc5c4)c23)cc1,MIC99,[1],4 µM
same,MIC99,[2],64 µM
same,MIC99,[3],64 µM
same,MIC99,[4],4 µM
same,MIC99,[5],4 µM
same,MIC99,[6],4 µM
same,MIC99,[7],2 µM
same,MIC99,[8],4 µM
same,MIC99,[9],2 µM
same,MIC99,[10],4 µM
same,MIC99,[11],4 µM
same,MIC99,[12],4 µM
same,solubility at 20 min,[15],58.9 µM
same,half-life at 3 µM,[16],19.3 min
same,Activity,[17],inactive
same,Activity,[18],inactive
same,Activity,[19],inactive
CCNc1nc(N2CCOCC2)nc2ncn(Cc3ccc4ccccc4c3)c12,MIC99,[1],1 µM
same,MIC99,[2],250 µM
same,MIC99,[3],250 µM
same,MIC99,[5],2 µM
same,MIC99,[6],4 µM
same,MIC99,[11],2 µM
same,MIC99,[12],2 µM
same,viability at 50 µM,[13],66.9%
same,IC50,[14],> 50 µM
same,solubility at 20 min,[15],150 µM
same,half-life at 3 µM,[16],51.3 min
same,Activity,[17],inactive
same,Activity,[18],inactive
same,Activity,[19],inactive
same,Activity,[20],inactive
same,Activity,[21],inactive
same,Activity,[22],inactive
same,Activity,[23],inactive
same,Activity,[24],inactive
Nc1nc(N2CCOCC2)nc2ncn(Cc3ccc4ccccc4c3)c12,MIC99,[1],2 µM
same,MIC99,[2],> 500 µM
same,MIC99,[3],> 500 µM
same,MIC99,[5],2 µM
same,MIC99,[6],4 µM
same,MIC99,[11],2 µM
same,MIC99,[12],4 µM
same,viability at 50 µM,[13],77%
same,IC50,[14],> 50 µM
same,solubility at 20 min,[15],97.7 µM
same,half-life at 3 µM,[16],82.5 min
same,Activity,[17],inactive
same,Activity,[18],inactive
same,Activity,[19],inactive
same,Activity,[20],inactive
same,Activity,[21],inactive
same,Activity,[22],inactive
same,Activity,[23],inactive
same,Activity,[24],inactive

# Reference: ChEMBL document CHEMBL5620421, “2,6-Disubstituted 7-(naphthalen-2-ylmethyl)-7H-purines as a new class of potent antitubercular agents inhibiting DprE1” (Eur J Med Chem, 2023)
